Assay results collected from several papers.
Lines come from different studies, so protocols differ.
Observed: enzyme activity
Mode: inhibitor
CDK5 with p35: Cyclin-dependent kinase 5, with p35 (CDK5, Homo sapiens, UniProt Q00535)
CDK5 with p25: Cyclin-dependent kinase 5, with p25 (CDK5, Homo sapiens, UniProt Q00535)

| Structure (SMILES) | target | assay | conditions | remaining activity |
| --- | --- | --- | --- | --- |
| O=C(Nc1cnn(-c2csc(C(=O)NC3COC3)c2)c1)Nc1c(F)cccc1Cl | CDK5 with p35 | – | 5 µM | 94.3% |
| CCCOc1ccc(OC)c(F)c1C(=O)c1ccc(C(=O)N[C@@H]2CNC[C@H]2NC(=O)c2ccc3[nH]ncc3c2)cc1 | CDK5 with p25 | – | 50 nM | 114% |
| CC(C)(C)c1nc2c(s1)c1nc(N)ncc1c1ccc(NS(=O)(=O)c3c(F)cccc3F)c(F)c12 | CDK5 with p35 | radiometric | 1 µM | 77% |
| Cc1sc(C(=O)NC2COC2)cc1-n1cc(NC(=O)Nc2c(F)cccc2Cl)cn1 | CDK5 with p35 | – | 10 µM | 103% |
| Cc1cnc(NC2CCOCC2)nc1-n1cnc(C(=O)NC(CN)c2cc(F)cc(Cl)c2)c1 (centres unmarked) | CDK5 with p25 | radiometric | 1 µM | 2% |
| COc1cc(Cl)c(C(=O)N[C@@H](CN[C@H]2CC[C@@H](N)CC2)Cc2ccc(C#N)cc2)cc1-c1ccc(CN[C@H](C)c2ccc(C)cc2)o1 | CDK5 with p35 | – | 1 µM | 88% |
| Cc1ccc(C(=O)Nc2ccc(CN3CCN(C)CC3)c(C(F)(F)F)c2)cc1C#Cc1cnc2cccnn12 | Cyclin-dependent kinase 5 (CDK5, Homo sapiens, UniProt Q00535) | – | 23.5 nM | 98% |
| CCN(CC)c1ccc(C2=NNC(=O)CC2C)cc1[N+](=O)[O-] (centres unmarked) | CDK5 with p25 | – | 10 µM | 113% |
| O=C(Nc1cnn(-c2csc(C(=O)NC3COC3)c2)c1)Nc1ccccc1Cl | CDK5 with p35 | – | 5 µM | 95.4% |
| CC[C@H](C)[C@H](NC(=O)[C@H](CCC(N)=O)NC(=O)[C@H](CC(C)C)NC(=O)[C@H](CCSC)NC(=O)[C@H](CCCCN)NC(=O)[C@H](CO)NC(=O)[C@H](CO)NC(=O)[C@H](CCSC)NC(=O)[C@H](CC(C)C)NC(=O)[C@H](CC(N)=O)NC(=O)[C@@H](NC(=O)[C@@H](NC(=O)[C@H](CO)NC(=O)[C@H](CC(C)C)NC(=O)[C@H](CS)NC(=O)[C@H](CCCNC(=N)N)NC(=O)[C@H](CC(=O)O)NC(=O)[C@H](Cc1c[nH]c2ccccc12)NC(=O)[C@H](Cc1ccccc1)NC(=O)[C@H](C)NC(=O)[C@H](CCC(=O)O)NC(=O)[C@@H](N)CCCCN)C(C)C)[C@@H](C)CC)C(=O)N[C@@H](CC(N)=O)C(=O)N[C@@H](C)C(=O)O | CDK5 with p25 | radiometric | 250 µM, 20 min | 41% |
| CC(C)(O)[C@H]1CC[C@H](Nc2ccc3ncc(-c4cccc(C(F)(F)F)c4)n3n2)CC1 | CDK5 with p25 | – | 1 µM | 92.2% |
